# Screening data from PubChem BioAssay.
# Shown are actives, neighbours in structure and some others; about 3% of the full set was active somewhere.
# RAM inhibit: yeast RAM network inhibition; S. cerevisiae dse1pr::URA3 reporter, 5-FOA growth OD615, 2 d; analog-sensitive cbk1-as2 kinase mutant strain; inhibition, % at 50 µM; 190,000 compounds, 1.8% hits; AID 868;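 active means inhibition above a set limit, 3 SD over mean compound inhibition, cut at about 8.4% in these data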;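 further: 0% = DMSO-only wells with no growth and 100% = 10 µM 1-NA-PP1 full growth; inhibition rescues growth on 5-FOA so higher OD means more RAM inhibition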
# Insulin prom up: MIN6 insulin promoter up-regulation. MIN6 insulin promoter-GFP reporter, high-content imaging; stronger effect = higher value. z-score at 5 µM. 190,000 compounds, 0.3% hits;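 active means z-score above 3 at 5 µM with at least 500 cells counted in the well; inconclusive means wells under 500 cells, flagged as cytotoxic or low count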
# Insulin prom inh: TRM-6 insulin promoter activity inhibition; TRM-6 cells, insulin promoter-eGFP reporter, imaging; reporter expression induced with tamoxifen; inhibition, % at 2 µM; 130,000 compounds, 0.9% hits; AID 1273;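 active means inhibition above the mean plus 3 SD, with well images judged a real hit on visual review, cut at about 60% in these data, passing the limit was not always enough; inconclusive means inhibition over the cutoff but images rejected on review; inactive means inhibition not above the cutoff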
# Yeast growth inh: reduces growth of yeast BB579 in restrictive medium. 140,000 compounds, 0.51% hits. inhibition, % at 10 µM. S. cerevisiae BB579 growth, OD615, 48 h;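 active means inhibition above a set limit, 3 SD over the mean compound inhibition, cut at about 44% in these data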
#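 Assay system: S. cerevisiae DeaD strain BB579 yeast. Medium: CSMM-D restrictive synthetic medium containing dextrose (glucose). Times: 4 h cell preincubation, 48 h compound exposure, 30 °C humidified. Signal: OD615 turbidity measurement. Benchmarks: positive control amphotericin B 10 µg/mL.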
# Yeast life ext: extends the lifespan of yeast; S. cerevisiae growth with nicotinamide, OD615; deaD strain in restrictive glucose medium; inhibition of the nicotinamide effect, % at 10 µM; 130,000 compounds, 0.68% hits;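 active means inhibition above a set limit, placed 3 SD over the median of all compounds, cut at about 26% in these data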;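 further: 0% = nicotinamide-treated wells and 100% = cells grown without nicotinamide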
#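 Test system: DeaD-strain S. cerevisiae / Buffer or medium: restrictive glucose medium / Also added: nicotinamide 1.5 mM / Doses: one concentration, 10 µM, DMSO 0.25% / Schedule: 48 h at 30 °C / Signal: OD615 measurement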
# * = called active by the depositor; ? = inconclusive; . = not tested or not shown.
SMILES,RAM inhibit,Insulin prom up,Insulin prom inh,Yeast growth inh,Yeast life ext
O=C(COC(=O)c1ccccc1)NCC1CCCO1 (stereo not given),0,.,-27,-31,-9
CC(/C=C/c1ccccc1)=N\NC(=O)c1cc(C)[nH]n1,-1,-0.89,18,.,.
O=C(Nc1ccccc1-c1nnc(SCc2ccc(Cl)cc2)o1)c1ccccc1,8.4*,-0.21,28,-54,6
O=S(=O)(c1ccc(-c2nnc(SCc3ccccc3)o2)cc1)N1CCCC1,9.3*,.,.,-85,5
CNC(=S)NC1CC2CCCC(C1)N2Cc1ccco1 (stereo not given),0,-0.27,-29,-37,68*
O=C(N/N=C/c1cc2c3c(c1O)CCCN3CCC2)c1ccccc1O,7,?,53,62*,2
CC1CCN(C(=O)CSc2nnc(Cc3cccn3C)n2-c2ccc(F)cc2)CC1,2,-1.6,71*,-12,3
O=C(c1cc(Cl)cc(Cl)c1)N1CCOCC1,0,-0.07,87*,-17,-2
Cc1ccc(C(=O)NNC(=O)CCN2C(=O)C3CCCCC3C2=O)cc1 (stereo not given),0,-0.45,.,-16,-3
CCCc1cc(C(=O)NC2CCCCC2)no1,0,0.03,.,43*,0
Cn1c(=O)cc(OCCCC(=O)NCc2ccccn2)c2ccccc21,0,-0.49,-34,6,-3
Cc1cc(C)nc(N=Nc2c(O)n(Cc3ccc(Cl)cc3)c3ccccc23)n1,0,.,31,10,-3
Cc1ccc(-c2cc(-c3cccc(F)c3)n[nH]2)c(O)c1,3,0.46,55,-11,-10
COc1ccc(CNc2nc(NCc3ccc(OC)cc3)n(C(C)=O)n2)cc1,5,.,50,-13,-2
CC(c1ccon1)N(C)Cc1cn(Cc2ccccc2)nc1-c1ccc2c(c1)OCO2 (stereo not given),2,-0.67,.,.,.
CCn1c(=O)c(C(=O)Nc2nc3ccccc3[nH]2)c(O)c2ccccc21,0,0.35,12,67*,7
O=C(O)c1ccc(N2C(=O)/C(=C/C=C/c3ccccc3)SC2=S)cc1,1,-0.51,.,.,.
CCOc1ccc(C(=O)OCCN(CC)CC)cc1,0,.,80*,-27,-3
Cc1cccc2c1NC(=O)/C2=C\C(=O)c1cccs1,5,.,67*,-33,18
Cc1ccc(/C=C2\SC(N3CCCC3)=NC2=O)cc1,1,-0.01,-5,.,.
CCOc1cc(/C=C(/NC(C)=O)C(=O)O)cc(Cl)c1OCc1ccc(Br)cc1,.,-0.47,.,.,.
CC1CCN(C(=O)CSc2ccc(-c3ccccc3)nn2)CC1,0,0.96,-14,.,.
O=Cc1cc2ccccc2nc1SCc1ccc(Cl)c(Cl)c1,8.6*,?,9,-70,17
C[C@H](N)C(=O)OCc1ccc([N+](=O)[O-])cc1,.,0.19,.,.,.
O=[N+]([O-])c1ccc(O)c2ncccc12,-1,.,-19,99*,-9
SMILES,RAM inhibit,Insulin prom up,Insulin prom inh,Yeast growth inh,Yeast life ext
CCCCCC(=O)N1CCN(CCN=CC2=C(O)CC(c3ccc(OC)c(OC)c3)CC2=O)CC1 (stereo not given),2,-0.67,9,-24,165*
CCOC(=O)COc1cccc2c(=O)n(CC(=O)NCCc3ccc(OC)c(OC)c3)ccc12,0,3.6*,20,-13,0
COc1cc(/C=C/c2nc3ccc([N+](=O)[O-])cc3s2)ccc1OCC(=O)O,.,0.12,.,.,.
COc1ccc(C2C(=O)c3ccccc3C2=O)cc1,2,.,0,-28,32*
COc1ccc(NS(=O)(=O)c2cc(NC(=O)CNC(=O)c3ccc(C)s3)ccc2Cl)cc1,10*,-0.51,-9,-18,5
N#Cc1c(-c2ccco2)cc(C2CC2)nc1SCC(=O)c1ccccc1,8.7*,.,.,-29,-10
Cn1cc(/C=C(\C#N)C(=O)Nc2ncc(Cc3cccc(Cl)c3)s2)c2ccccc21,6,-0.62,.,-24,4
O=Cc1cc2ccccc2nc1SCc1ccc(Cl)cc1,7,-0.09,50,-27,34*
COC(=O)C1=C(C)NC(=O)/C1=C\c1cc(C)n(-c2ccccc2C)c1C,2,-1.7,71*,-74,-8
CN(Cc1ccc(O)cc1)C1CCCCC1,2,-0.92,92*,-4,-4
CCOc1ccccc1/C=N/NC(=O)CNC(=O)c1cccs1,0,0.23,.,.,.
CC[n+]1c(C)n(-c2ccccc2)c2ccc(C(=O)OC)cc21,0,-0.16,.,.,.
CC(C)CC(=O)OCC(=O)Nc1ccccc1Sc1ccccc1,1,0.35,23,-19,3
COc1cccc2c(=O)n(CC(=O)Nc3cccc(F)c3)ccc12,2,3.4*,.,-20,-8
Cc1onc(-c2ccccc2)c1C(=O)OCC(=O)NCc1ccc(F)cc1,8.5*,0.06,.,.,.
CC(C)NS(=O)(=O)c1ccc(OCC(=O)Nc2ccc(F)cc2)cc1,2,-0.58,.,.,.
CC12CS(=O)(=O)CC1SC(=S)N2Cc1ccccc1 (stereo not given),1,-0.68,31,.,.
O=C(NC1CCCCC1)Sc1ccc(Cl)cc1,-1,-0.42,21,52*,-19
CC1(C)Cc2c(c(-c3ccccc3Cl)[nH]c(=O)c2C#N)CO1,2,.,56,-19,0
Cc1ccccc1NC(=S)Nc1ccc2[nH]c(=O)[nH]c2c1,.,-0.12,.,.,.
CC(C)CN=C(NS(=O)(=O)c1ccccc1)C(Cl)(Cl)Cl,0,?,-7,-27,44*
O=C1CS/C(=N/N=C/c2ccco2)N1Cc1ccc(F)cc1,.,0.39,.,.,.
COc1cc2c(cc1OC)-c1cc(NC3CCCC3)nc(=O)n1CC2,0,0.19,-29,-67,-4
Clc1ccc2c(N/N=C/c3ccc(Br)cc3)ccnc2c1,2,-0.42,92*,-13,-5
CCOC(=O)c1c(/N=C/C2=C(O)CC(C)(C)CC2=O)sc(C)c1C,6,0.06,.,-34,-1
CCC(C(=O)OCC(=O)Nc1ccc(Cl)c(S(=O)(=O)N(C)C)c1)c1ccccc1 (stereo not given),10*,0.22,-11,6,0
NC(=O)c1nnsc1Sc1c(C(N)=O)nnn1-c1cccc(N)c1,3,0.74,.,.,.
Cc1ccc(-n2nc(C)c(/C=N/n3c(C)n[nH]c3=S)c2Cl)cc1,1,-1.2,.,.,.
COc1ccc(CCNc2oc(-c3ccc(OC)c(OC)c3)nc2C#N)cc1,11*,0.38,-62,-35,-23
